Screening results: PubChem BioAssay, several laboratories
PAD4 FP inh = blocks human protein arginine deiminase 4; recombinant PAD4, RCA probe fluorescence polarization; inhibition, % at 6.36 µM; Q9UM07; actives 0.41% (n = 330,000);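 active = percent inhibition above a cutoff equal to the mean of all tested compounds plus 3 SD, cut at about 15% in these data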;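 note: 0% = PAD4 with RCA probe and DMSO and 100% = probe without PAD4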
TCR-CD3 inh = blocks the human TCR-CD3 interaction; TAMRA-labeled TCR probe fluorescence, biochemical; actives 0.37% (n = 360,000); AID 651800; inhibition, % at 9.4 µM; in the data active = inhibition above about 19%;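 note: recombinant mutant TCR 2C K166C tagged with TAMRA read by polarization; 0% = receptor in buffer alone and 100% = receptor with positive control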
TDP2 inh = blocks human TDP2 phosphodiesterase activity; O95551; recombinant TDP2, T5PNP hydrolysis, p-nitrophenol absorbance 415 nm; inhibition, % at 12.8 µM; actives 0.34% (n = 370,000);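 active = inhibition above the mean of all tested compounds plus 3 SD, set per campaign, cut at about 25% in these data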;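 note: 0% = DMSO with enzyme and 100% = buffer with substrate but no TDP2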
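System: recombinant human TDP2 / Amount: 120 nM TDP2 per well / Also added: 5 mM T5PNP chromogenic substrate / Doses: 12.8 µM single point, 1% DMSO / Incubation: 2 h at 37 °C / Detection: p-Nitrophenol epi absorbance / Evaluation: % inhibition relative to enzyme-containing and enzyme-free wells / Repeats: singlicate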
GSTO1 counter = GSTO1 inhibition, counter-screen for RBBP9 inhibitors; P78417; recombinant GSTO1, activity-based probe fluorescence polarization; inhibition, % at 5.96 µM; actives 1.1% (n = 300,000); AID 1974;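 active = inhibition above the campaign mean inhibition plus 3 SD, cut at about 35% in these data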;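 note: 0% = GSTO1-1 with DMSO and 100% = wells lacking GSTO1-1 enzyme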
Apaf-1 inh = human Apaf-1 inhibition; AID 489030; O14727; inhibition, % at 20 µM; reconstituted apoptosome caspase-3 activity, DEVD-Rh110 fluorescence; actives 0.71% (n = 330,000); active = inhibition of at least 40% at 20 µM;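 note: plate controls were DMSO wells for no effect and DEVD-CHO caspase inhibitor wells for full effect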
Target sequence (O14727 whole entry, looked up): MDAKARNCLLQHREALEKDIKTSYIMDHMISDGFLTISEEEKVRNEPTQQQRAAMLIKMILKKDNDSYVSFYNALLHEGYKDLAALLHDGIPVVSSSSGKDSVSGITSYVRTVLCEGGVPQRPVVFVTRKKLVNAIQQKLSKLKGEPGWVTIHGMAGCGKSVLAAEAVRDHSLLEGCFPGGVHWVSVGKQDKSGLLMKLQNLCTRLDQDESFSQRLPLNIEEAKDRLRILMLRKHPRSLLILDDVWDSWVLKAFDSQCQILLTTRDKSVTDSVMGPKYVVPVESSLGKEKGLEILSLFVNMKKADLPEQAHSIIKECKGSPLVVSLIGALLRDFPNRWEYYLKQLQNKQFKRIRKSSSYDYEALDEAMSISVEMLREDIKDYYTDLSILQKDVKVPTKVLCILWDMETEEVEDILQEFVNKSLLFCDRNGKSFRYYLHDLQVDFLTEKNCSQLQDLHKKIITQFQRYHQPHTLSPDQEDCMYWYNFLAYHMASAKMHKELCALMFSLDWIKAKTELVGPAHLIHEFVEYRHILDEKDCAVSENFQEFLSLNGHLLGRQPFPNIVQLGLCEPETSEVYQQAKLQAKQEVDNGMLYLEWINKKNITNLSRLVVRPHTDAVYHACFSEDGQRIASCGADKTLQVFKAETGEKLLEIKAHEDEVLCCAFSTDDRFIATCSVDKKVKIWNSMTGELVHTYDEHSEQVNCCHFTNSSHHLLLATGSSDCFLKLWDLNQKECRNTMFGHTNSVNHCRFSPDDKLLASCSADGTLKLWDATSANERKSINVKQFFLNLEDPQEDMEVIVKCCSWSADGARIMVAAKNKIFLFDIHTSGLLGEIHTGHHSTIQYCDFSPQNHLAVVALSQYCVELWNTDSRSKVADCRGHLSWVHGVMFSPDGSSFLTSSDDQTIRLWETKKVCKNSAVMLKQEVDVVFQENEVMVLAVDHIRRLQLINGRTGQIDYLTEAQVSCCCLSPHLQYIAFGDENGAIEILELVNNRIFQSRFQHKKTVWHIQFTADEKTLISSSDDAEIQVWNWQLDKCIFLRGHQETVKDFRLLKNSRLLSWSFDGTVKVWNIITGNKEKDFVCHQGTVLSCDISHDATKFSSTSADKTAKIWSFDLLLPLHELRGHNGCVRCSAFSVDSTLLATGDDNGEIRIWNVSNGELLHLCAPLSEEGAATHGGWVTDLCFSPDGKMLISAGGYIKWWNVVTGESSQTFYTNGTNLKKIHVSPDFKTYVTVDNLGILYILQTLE
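Assay system: Apoptosome proteins | Medium: pH 7.5 Hepes buffer with CHAPS, BSA, DTT | Also added: Cytochrome c and DEVD-Rh110 substrate | Times: 30 min plus 50 min, RT | Detection: Rhodamine 110 fluorescence at Ex 480/Em 540 nm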
SIAE inh = inhibitors of human sialic acid acetylesterase SIAE | Q9HAT2 | AID 1053197 | inhibition, % at 9.66 µM | actives 0.69% (n = 370,000) | SIAE FP-Rh probe binding, fluorescence polarization;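 active = inhibition above a cutoff: mean of compounds within the control limits plus 3 SD of those, cut at about 17% in these data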;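 note: 0% = plate median of compound wells and 100% = probe without SIAE protein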
Starred values were filed as active, the others as inactive; . = no result given. Only some compounds are listed: those with a hit (about 2.4% of all), similar ones and a draw of the others.

SMILES | PAD4 FP inh | TCR-CD3 inh | TDP2 inh | GSTO1 counter | Apaf-1 inh | SIAE inh
CC(=O)NCc1ccc(C(=O)CCl)s1 | 1.4 | 1.5 | -3.9 | 77.8* | -1.3 | -2.1
O=C1C=C(NCc2ccc(Cl)c(Cl)c2)CC1 | 0.8 | -2.7 | 2.3 | -4.8 | -0.8 | -3.7
COc1ccc(-c2sc3ccc(OC)cc3c2-c2ccc(OCCN3CCOCC3)cc2)cc1 | -0.2 | . | . | . | 29.5 | .
CN(C)CCCNC(=O)C(=O)NCC1OCCN1S(=O)(=O)c1cccs1 (stereo not drawn) | -6.5 | 1.7 | 0.8 | -2.7 | 64.2* | 0.0
C[N+]1(CC2COC3(CCCCC3)O2)CCCC1 (stereo not drawn) | -3.6 | 0.8 | -7.8 | -0.5 | -2.4 | 3.0
CCn1cc(/C=C/c2cc[n+](C)cc2)c2ccccc21 | -7.1 | -4.6 | -20.1 | 1.4 | . | -5.8
Cc1nc(Nc2ccc(F)cc2)[nH]c(=O)c1CCC(C)C | -5.8 | -2.4 | 3.6 | -7.4 | 18.5 | -2.2
CC[C@@H](C)[C@@H]1CN([C@@H](CN2CCC[C@H]2CN2C(N)=NC[C@H]2CC(C)C)C(C)C)C(=N)N1CCCC1CCCC1 | 4.0 | 3.2 | -3.1 | . | 38.8 | 5.3
COc1ccc(OC)c(C(=O)c2coc3cc(Br)c(O)c(Br)c23)c1 | 4.8 | 6.6 | -1.5 | 30.5 | 1.3 | 9.9
COc1ccc(NC(=O)Nc2ccc3c(c2)C(=O)N([C@H](C)CO)C[C@H](C)[C@@H](CN(C)Cc2ccc(Cl)c(Cl)c2)OCCCC[C@@H](C)O3)cc1 | . | -9.3 | -10.2 | . | . | 21.2*
Cc1cc(C)nc(NC(=O)/C=C/c2ccc3c(c2)OCO3)c1 | -6.1 | -1.9 | -7.1 | -5.4 | 5.5 | -3.7
Cc1ccc(NC(=O)CSCC(=O)Nc2ccc(N3CCOCC3)cc2N2CCOCC2)cc1 | . | -4.7 | 2.4 | . | 6.0 | 7.3
CC1(C(=O)O)CCC(C(=O)Nc2ccc(S(N)(=O)=O)cc2)C1(C)C (stereo not drawn) | 3.7 | 3.1 | 9.6 | 4.3 | -19.0 | -1.0
CC(C)(C)N=C1NN=C(c2cc3ccccc3o2)CS1 | 1.2 | 5.4 | 11.0 | 1.9 | . | 6.4
COC(=O)CCC(=O)OC1(C)C(=O)C2=CN(CCc3ccccn3)C(c3ccc(OC)cc3)=CC2=C(Br)C1=O (stereo not drawn) | -7.6 | . | . | 65.9* | 72.9* | .
Oc1ccc(C2CNCCc3c2cc(O)c(O)c3Cl)cc1 (stereo not drawn) | -2.3 | 4.7 | 5.6 | -3.0 | -4.7 | -1.7
C#CCOCCOCCOCCNc1nc(N2CCN(C(=O)[C@H](CCCCN)n3cc([C@@H](N)CO)nn3)CC2)nc(N2CCN(C(=O)[C@H](Cc3cc4ccccc4[nH]3)n3cc([C@@H](N)Cc4ccc(O)cc4)nn3)CC2)n1 | 0.6 | . | . | 14.6 | 55.3* | .
O=C(Nc1ccccc1)Oc1ccc[nH]c1=O | -9.9 | -4.2 | 10.8 | 13.2 | 60.6* | 7.6
COc1ccc(S(=O)(=O)N2CCCCCC2)cc1C(=O)N(C)CCOc1ccccc1 | 2.7 | 3.5 | -5.6 | 5.0 | 54.8* | 7.8
CC1=NN(c2ccccc2C)C(=O)C1 | . | 8.3 | 50.7* | . | . | 5.8
c1cc2c3c(cccc3c1)C(N1CCCCC1)=N2 | -2.2 | . | . | 3.5 | 90.9* | .
COc1ccc(-c2cc(C(=O)OC(C)C(=O)Nc3c(C)n(C)n(-c4ccccc4)c3=O)c3ccccc3n2)cc1 (stereo not drawn) | -2.1 | -1.0 | 5.3 | 0.4 | 20.3 | -3.7
Cc1ccnc(NS(=O)(=O)c2ccc(NC(=O)c3ccc([N+](=O)[O-])s3)cc2)n1 | -1.8 | 4.4 | 2.2 | 36.7* | -3.4 | -3.3
C/C(=N\Nc1ccc(S(=O)(=O)Nc2ccc(Cl)cc2)cc1[N+](=O)[O-])c1ccc(N2CCOCC2)cc1 | -2.1 | 4.3 | 4.6 | -1.8 | -2.9 | 24.3*
O=C(CN1C(=O)S/C(=C\c2ccc(Cl)cc2)C1=O)NNC(=O)c1ccccc1O | 6.0 | 32.6* | -3.9 | 22.8 | . | 9.9
SMILES | PAD4 FP inh | TCR-CD3 inh | TDP2 inh | GSTO1 counter | Apaf-1 inh | SIAE inh
Cc1cc(Cl)ccc1N=c1ssnc1Cl | -3.5 | -1.6 | 4.3 | 12.2 | 0.5 | -5.7
O=C(O)c1cc(-c2cccs2)nn1-c1ccc(F)cc1 | -4.4 | 6.7 | 10.9 | 5.9 | -1.2 | 15.2
O=c1[nH]c2cc3c(cc2cc1C(c1nnnn1C1CCCCC1)N1CCSCC1)OCCO3 (stereo not drawn) | -0.1 | -0.7 | -3.7 | 1.2 | -1.1 | -8.5
O=C(NCc1ccco1)Nc1ccc(Br)cc1 | 5.5 | 0.8 | -5.8 | -0.2 | -3.8 | 5.6
CCCCN1C(=N)N([C@@H](CCC)CN2CCC[C@H]2CN2C(N)=NC[C@@H]2Cc2ccccc2)C[C@H]1Cc1ccccc1 | -3.7 | 7.4 | -13.8 | . | 33.8 | -0.6
C[C@H](CO)N1C[C@H](C)[C@@H](CN(C)C(=O)Nc2ccc(C(F)(F)F)cc2)Oc2c(NC(=O)Nc3ccc(C(F)(F)F)cc3)cccc2C1=O | 0.1 | 19.8* | -7.6 | . | 23.3 | -151.9
CCCCN(CCCC)C1=Nc2ccccc2N/C1=C(/C#N)C(=O)OCC | -9.2 | -2.2 | 14.1 | -1.9 | 18.1 | 4.8
Cc1ccc(C(=O)CSc2nnc(COc3ccccc3)o2)cc1 | -0.7 | -1.3 | 4.9 | 37.1* | 13.5 | -0.3
Cc1ccc(OC(=O)c2sc(Cl)nc2C)cc1C | 3.6 | -2.9 | -5.8 | 35.5* | 1.1 | -0.7
C#CCOCCOCCOCCNc1nc(N2CCN(C(=O)CCCCCCCCCCNC(=O)[C@H](CCCCN)n3cc(C)nn3)CC2)nc(N2CCN(C(=O)CCCCCCCCCCNC(=O)[C@@H]([C@H](C)O)n3cc(C)nn3)CC2)n1 | 1.6 | . | . | -2.6 | 54.4* | .
Cc1cc(C)n(C2CC(=O)N(c3ccccc3)C2=O)n1 (stereo not drawn) | -4.0 | -1.7 | -6.1 | -0.8 | -12.8 | -7.8
CN(C)c1ccc(-c2[nH][nH]c(=O)c2NC(=O)c2ccccn2)cc1 | . | -0.4 | 87.0* | . | . | 5.7
CN(C)c1ccc(-c2[nH][nH]c(=O)c2NC(=O)c2ccc3ccccc3n2)cc1 | . | 2.0 | 90.4* | . | . | 9.3
O=C(Nc1ccon1)Nc1cc(Cl)ccc1Cl | -1.4 | -1.5 | -22.7 | -6.0 | 9.2 | 6.4
CN1CCN(c2nc3ccccc3nc2C(C#N)S(=O)(=O)c2ccccc2)CC1 (stereo not drawn) | -4.5 | -3.8 | 5.9 | -3.0 | -13.2 | 0.0
CC(C)CC(=O)O/N=C1\C(=O)N(Cc2ccc(Cl)cc2)c2ccc([N+](=O)[O-])cc21 | 0.8 | . | . | 40.3* | 17.6 | .
O=S(=O)(c1ccc2nc(N3CCN(c4ccccc4F)CC3)ccc2c1)N1CCCCC1 | 1.7 | 5.4 | 17.3 | 4.5 | 9.6 | -3.3
COc1ccc(S(=O)(=O)N2CCN(c3ccc4nnc(-c5ccccc5)n4n3)CC2)cc1 | 0.2 | 3.6 | 1.0 | 8.1 | 64.9* | -13.7
O=C(COc1coc(CN2CCc3ccccc32)cc1=O)Nc1cccc(F)c1 | 5.9 | 8.5 | 3.7 | 7.7 | -1.5 | -5.7
CC(C)(C)OC(=O)C(Cl)(C(=O)OC(C)(C)C)c1ccc2nnnn2n1 | . | 1.8 | 5.3 | . | . | 5.4
O=C(COC(=O)c1cccnc1)c1ccc(Cl)c(Cl)c1 | -4.5 | -6.6 | 0.2 | 36.1* | 5.4 | -2.8
